Assay: Toxicity liver stage against HepG2, at 10uM
Assay type: cell-based
Design: test concentration 10 uM, cell line HepG2-A16-CD81EGFP
Details: human, HepG2-A16-CD81EGFP cells; read-out: INHIBITION
In short: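 Uninfected HepG2-A16-CD81EGFP cells, 3 × 10^3 per well, 1536-well, plated on prespotted compound at 10 μM final, parasite-free screening media added to match infected plates; puromycin 10 μM positive, DMSO 0.5% negative; run in parallel with 48 h PbLuc assay at 37 °C, 5% CO2; viability by CellTiter-Glo luminescence, normalized to controls.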

CCc1nnc(CN(CC)C(=O)C2CC(=O)N(Cc3cccnc3)C2)o1 (stereo unspecified)
cytotoxicity at 10 µM: 2.3%

Cc1cc(CC(C)NC(=O)c2cccc(CC3CCNCC3)c2)[nH]n1 (stereo unspecified)
cytotoxicity at 10 µM: 11.1%

Cc1c(Cn2ccnc2-c2cc(CN(C)C)cs2)cnn1C
cytotoxicity at 10 µM: -0.309%

COCCc1noc(CNC2CCSC2)n1 (stereo unspecified)
cytotoxicity at 10 µM: -15%

Nc1nccc(N2CCC(Cc3ccccc3Cl)(C(=O)O)CC2)n1
cytotoxicity at 10 µM: -21.8%

OCCOCCN1CCCC1c1nc2cc(F)ccc2[nH]1 (stereo unspecified)
cytotoxicity at 10 µM: -17.5%

Cc1nc(CCN(C)C(=O)C2COc3ccccc3C2)no1 (stereo unspecified)
cytotoxicity at 10 µM: -19.7%

CCCNC(=O)c1ccc(NC(=O)c2cccc(OCC)c2)cc1
cytotoxicity at 10 µM: -10.5%

Cc1csc(Nc2nccnc2C2CCCN2C(=O)C(C)C)n1 (stereo unspecified)
cytotoxicity at 10 µM: 1.3%

CSc1ccc(C(=O)N2CCOCC2c2c(C)nn(C)c2C)o1 (stereo unspecified)
cytotoxicity at 10 µM: -2.12%

N#Cc1ccsc1NC(=O)CN1CCn2c(nnc2C2CC2)C1
cytotoxicity at 10 µM: -14.5%

Clc1ccc(CN2CCCC2Cn2cncn2)c2ncccc12 (stereo unspecified)
cytotoxicity at 10 µM: -9.66%

Cc1[nH]ncc1C(=O)N1CCCC(c2ccn[nH]2)C1 (stereo unspecified)
cytotoxicity at 10 µM: 0.23%

Cn1cnc2c1CCN(Cc1csc(-c3ccccc3)n1)C2
cytotoxicity at 10 µM: -1.04%

CC(C(=O)N1CCN(Cc2ccc(C#N)cc2)CC1)n1ccnc1 (stereo unspecified)
cytotoxicity at 10 µM: -9.71%

CC(C(=O)NCc1ccnc(N2CCN(C)CC2)c1)S(C)(=O)=O (stereo unspecified)
cytotoxicity at 10 µM: -13.9%

Cn1ccnc1CN1CCN(CCOc2cccc(C#N)c2)CC1
cytotoxicity at 10 µM: -18%

CN(CC(=O)N1CCCCC1Cn1cccn1)Cc1ccccc1 (stereo unspecified)
cytotoxicity at 10 µM: -3.99%

c1ncn(CC2CCCN2Cc2csc(C3CCCCC3)n2)n1 (stereo unspecified)
cytotoxicity at 10 µM: 1.77%

O=C1C(NS(=O)(=O)c2ccc(F)cc2)CCN1Cc1ccccc1 (stereo unspecified)
cytotoxicity at 10 µM: -3.48%

CC(Cn1cccn1)NC(=O)NCc1ccnc(OC2CCCC2)c1 (stereo unspecified)
cytotoxicity at 10 µM: -4.59%

CCC(C)NC(=O)c1cc(Br)c2c(c1)OCCO2 (stereo unspecified)
cytotoxicity at 10 µM: -14.3%

O=C(CN1CCOC(CNc2cccnn2)C1)NCc1ccccn1 (stereo unspecified)
cytotoxicity at 10 µM: -0.945%

Cc1cnn(CC2CCCN2Cc2noc(-c3ccccc3)n2)c1 (stereo unspecified)
cytotoxicity at 10 µM: 0.441%

COc1ccc(COCC(O)CNC(=O)c2cccc(OC)c2)cc1 (stereo unspecified)
cytotoxicity at 10 µM: -9.05%

CNC(=O)C1CCN(C(=O)NCCc2ccc(Cl)s2)CC1
cytotoxicity at 10 µM: -12.3%

O=C(O)c1cc(S(=O)(=O)Nc2ccc(F)cc2Cl)cc2c1OCCO2
cytotoxicity at 10 µM: -8.12%

CCc1cccc(N2CCC(NC(=O)c3ccncc3)CC2)c1
cytotoxicity at 10 µM: -13.9%

COc1cc(CNCC2CNc3ccnn3C2)ccn1 (stereo unspecified)
cytotoxicity at 10 µM: -0.65%

CN(CC(=O)N1CCCC1c1noc(C2CC2)n1)Cc1ccccc1 (stereo unspecified)
cytotoxicity at 10 µM: -5.09%

O=C(NCC(=O)N1CCCC(c2ccccc2)CC1)c1ccoc1 (stereo unspecified)
cytotoxicity at 10 µM: -4.31%

CCC(O)CN1CCN(C(=O)c2sccc2C(C)C)CC1 (stereo unspecified)
cytotoxicity at 10 µM: 6.89%

NC(=O)c1csc(C(=O)N2CCCC(n3cccn3)C2)c1 (stereo unspecified)
cytotoxicity at 10 µM: -2.77%

NC(=O)c1ccc(C(=O)N2CCCC(n3ccnc3)C2)s1 (stereo unspecified)
cytotoxicity at 10 µM: -20.5%

Cc1noc(C)c1C(=O)NCC(c1ccc(F)cc1)N(C)C (stereo unspecified)
cytotoxicity at 10 µM: -0.0707%

COCCN1CCC(N(Cc2noc(C3CC3)n2)C(C)=O)C1 (stereo unspecified)
cytotoxicity at 10 µM: -12.4%

Cc1cccc(-c2ccc(C(=O)NCCN(C)C3CC3)c(=O)[nH]2)c1
cytotoxicity at 10 µM: -6.81%

Cc1ccccc1CC(=O)N(C)C1CCCC1
cytotoxicity at 10 µM: 6.33%

COc1ccc(Br)c(C(=O)N2CCC(c3n[nH]c(C4CC4)n3)CC2)c1
cytotoxicity at 10 µM: -1.44%

CCC1CN(CCNC(C)=O)CCN1CCOC (stereo unspecified)
cytotoxicity at 10 µM: -3.09%

CCOc1cccc2c1OCC(C(=O)NS(=O)(=O)c1ccc(Cl)cc1)=C2
cytotoxicity at 10 µM: -11.1%

O=C(NCCOc1ccc2c(c1)OCO2)N1CCC1
cytotoxicity at 10 µM: -6.24%

CCc1cnc(CN2CCC(N(C)Cc3noc(C4CC4)n3)C2)o1 (stereo unspecified)
cytotoxicity at 10 µM: -10.2%

CCn1cnnc1CNC(=O)N1CCN(Cc2ccccc2)CC1
cytotoxicity at 10 µM: -1.3%

COc1c(C2CCCN2C(=O)c2cccc(C(N)=O)c2)c(C)nn1C (stereo unspecified)
cytotoxicity at 10 µM: 0.192%

Cc1cc(CN2CCN(C(=O)c3sccc3C(C)C)CC2)no1
cytotoxicity at 10 µM: -0.962%

CN(C)S(=O)(=O)N1C[C@@H]2CN(Cc3ccoc3)CCO[C@@H]2C1
cytotoxicity at 10 µM: 12.2%

O=C(C1=CCCC1)N1CCC[C@]2(C[C@@H](Oc3ncccc3F)CO2)C1
cytotoxicity at 10 µM: -15.5%

Cc1cccc(CN2C[C@@H]3CN(C(=O)c4ccco4)C[C@@H]3C2=O)n1
cytotoxicity at 10 µM: -0.42%

Cc1cccc(CN2C[C@@H]3CN(C(=O)c4ccsc4)C[C@@H]3C2=O)n1
cytotoxicity at 10 µM: 5.86%

CC(=O)N1CC(=O)N(c2cnn(C)c2)CC12CCN(Cc1ccsc1)C2 (stereo unspecified)
cytotoxicity at 10 µM: -17.6%

Cc1c(F)cccc1S(=O)(=O)NC(C)(C)CN
cytotoxicity at 10 µM: 0.926%

C[C@@H]1CN(Cc2ccoc2)C[C@]12CCN(CC(=O)N(C)C)C2=O
cytotoxicity at 10 µM: 2.11%

CC(=O)N1[C@H](CN(C)C)C[C@@H]2CN(C(=O)c3cncc(C)c3)CC[C@@H]21
cytotoxicity at 10 µM: 3.76%

CS(=O)(=O)N1CCO[C@@H]2CCN(Cc3ccncc3)CC[C@H]21
cytotoxicity at 10 µM: 1.15%

COc1cc(N2CCO[C@H]3[C@@H](Oc4cccnc4)CC[C@@H]32)ncn1
cytotoxicity at 10 µM: -3.33%
